The series can be described thus: Toxicity liver stage against HepG2, at 10uM. The arrangement: test concentration 10 uM, cell line HepG2-A16-CD81EGFP. Conditions: human, HepG2-A16-CD81EGFP cells; read-out: INHIBITION
It is filed as cell-based. The gist of the method:
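Uninfected HepG2-A16-CD81EGFP cells, 3 × 10^3 per well, 1536-well, plated on prespotted compound at 10 μM final, parasite-free screening media added to match infected plates; puromycin 10 μM positive, DMSO 0.5% negative; run in parallel with 48 h PbLuc assay at 37 °C, 5% CO2; viability by CellTiter-Glo luminescence, normalized to controls.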
Take `COCCCN(Cc1ccccn1)S(=O)(=O)N(C)C`: the cytotoxicity at 10 µM was 12%.

`COC(=O)CSc1nnc2[nH]c(=O)c3c(n12)CCCC3`: the cytotoxicity at 10 µM is -99.8%.

`Fc1cnc(N2CCCn3c(nnc3Cn3cccn3)C2)nc1`: the cytotoxicity at 10 µM came to 4.53%.

Take `CCOc1ccc(CCC(=O)N2CC[C@H]3C(=O)NCCO[C@H]3C2)cc1`: the cytotoxicity at 10 µM amounted to 12.1%.

As to `CCOC1CC2(CCN(Cc3cnn(C)c3)CC2)c2ccc(C)cc21` (stereo unspecified), the cytotoxicity at 10 µM is 4.62%.

Take `CN1C[C@@H]2CN(C(=O)C3CCOC3)C[C@@H]2C1=O` (stereo partly specified): the cytotoxicity at 10 µM was -127%.

Regarding `CCCS(=O)(=O)N1C[C@@H](c2nc(C)no2)C[C@H]2OCC[C@H]21`, the cytotoxicity at 10 µM was -130%.

On to `c1cncc(CN2CCc3c(CNc4nccs4)n[nH]c3C2)c1`, for which the cytotoxicity at 10 µM was 1.04%.

In the case of `Cc1cccc(C(=O)N2CCn3cnc(COCC4CC4)c3C2)c1`, the cytotoxicity at 10 µM stood at 14%.

Consider `NC(=O)c1c(NC(=O)CCCC(=O)O)sc2c1CCc1ccccc1-2`, for which the cytotoxicity at 10 µM is -1.25%.

Take `Cc1noc2nc3c(c(C(=O)/N=c4\[nH]ncs4)c12)CCC3`: the cytotoxicity at 10 µM was -0.493%.

As for `Cc1cnn(CC(=O)N2CCC(c3ccn4nccc4n3)CC2)c1`, the cytotoxicity at 10 µM was 3.24%.

Turning to `Cc1nc(N)cc(C2(C)CCCNC2)n1` (stereo unspecified), the cytotoxicity at 10 µM was 1.36%.

In the case of `CN1CCOC(C)(C(=O)N2CCN(C3CCCC3)CC2)C1` (stereo unspecified), the cytotoxicity at 10 µM is -25.8%.

Take `Cc1ccnn1CCC(=O)N1CCC(c2cnccn2)CC1`: the cytotoxicity at 10 µM is -26.1%.

As to `Cc1ccc([C@@]2(O)CC[C@@H]3CN(S(=O)(=O)c4cn(C)nc4C)C[C@@H]32)cc1`, the cytotoxicity at 10 µM is -16.2%.

Consider `O=C(CCCn1cccn1)N1C[C@@H](O)[C@H](Oc2cccc(F)c2)C1`, for which the cytotoxicity at 10 µM is 5.75%.

For the molecule `Cc1ccc(S(=O)(=O)N2CCC(c3n[nH]cc3C)C2)cc1` (stereo unspecified), the cytotoxicity at 10 µM is -14.3%.

Regarding `CN(C)C(=O)C1CN(Cc2cccs2)CCN(S(C)(=O)=O)C1` (stereo unspecified), the cytotoxicity at 10 µM is -33.1%.

Turning to `COc1ccc(CN(C)[C@@H]2CN(C(=O)c3cccn3C)C[C@H]2O)cc1`, the cytotoxicity at 10 µM was -21.5%.

Turning to `COc1ccc(OC)c(S(=O)(=O)NC(=O)C(C)OC)c1` (stereo unspecified), the cytotoxicity at 10 µM was -1.2%.

`COc1ccc(S(=O)(=O)NC(=O)C(C)OC)c(OC)c1` (stereo unspecified): the cytotoxicity at 10 µM was -6.67%.

Turning to `O=C(NCCc1nncn1C1CC1)C1(c2ccccc2)CCC1`, the cytotoxicity at 10 µM was found to be 5.36%.

On to `Cc1ccc(CN(C)C(=O)NCC(C)(C)NS(C)(=O)=O)s1`, for which the cytotoxicity at 10 µM was -0.422%.

Take `COC(C)c1cccc(NCc2ccsc2)c1` (stereo unspecified): the cytotoxicity at 10 µM was -4.53%.

In the case of `O=C(c1ccc(-c2ccccc2)[nH]c1=O)N1CCN(C2CC2)CC1`, the cytotoxicity at 10 µM came out at 9.8%.

Consider `CCc1cc(C)c(C(=O)N2CCCC(c3nnn[nH]3)C2)o1` (stereo unspecified), for which the cytotoxicity at 10 µM was determined as 1.02%.

As for `CN1CCC(N(Cc2ccccc2)C(=O)c2ccn3cncc3c2)CC1`, the cytotoxicity at 10 µM is 5.68%.

As for `CCC(C)NC(=O)CS(=O)(=O)Cc1cc(Cl)ccc1OC` (stereo unspecified), the cytotoxicity at 10 µM is 10.8%.

As to `COc1cc(NCCNC(=O)c2ccc3[nH]ccc3c2)cc(OC)c1`, the cytotoxicity at 10 µM amounted to 6.44%.

As for `CCCn1nnnc1CSc1nccn1C`, the cytotoxicity at 10 µM was -3.39%.

On to `CN1CCN(C(C)(C)CNC(=O)C2CCCN2S(C)(=O)=O)CC1` (stereo unspecified), for which the cytotoxicity at 10 µM amounted to 7.45%.

Take `CC(CS(C)(=O)=O)N(C(=O)CCc1ccsc1)C1CC1` (stereo unspecified): the cytotoxicity at 10 µM is 1.97%.

In the case of `OCC1CCCCN1Cc1nc(Cc2ccccc2)no1` (stereo unspecified), the cytotoxicity at 10 µM worked out at 5.13%.

Consider `CC(C)c1ncc2c(n1)CN(Cc1ccc3c(c1)OCCO3)CC2`, for which the cytotoxicity at 10 µM was -0.996%.

In the case of `CC(=O)N1Cc2ccccc2CC1C(=O)Nc1ccc(C)cn1` (stereo unspecified), the cytotoxicity at 10 µM was -0.147%.

As for `CN(Cc1ccc([S+](C)[O-])cc1)c1ccc(Cl)cn1` (stereo unspecified), the cytotoxicity at 10 µM turned out to be 8.97%.

On to `CCOc1cccnc1C(=O)N1CCC(c2ccccc2OC)C1` (stereo unspecified), for which the cytotoxicity at 10 µM came to 7.71%.

With `Cc1cnn(CCNCCCOc2ccc3c(c2)OCO3)c1`, the cytotoxicity at 10 µM was -3.6%.

As to `Cc1ccc(NC(=O)CCC2CC2)cc1N1CCOC1=O`, the cytotoxicity at 10 µM was 3.86%.

In the case of `CCc1ccc(C(=O)Nc2cc(N3CCNC3=O)ccc2Cl)o1`, the cytotoxicity at 10 µM is 6.03%.

Consider `Cn1cc(NC(=O)c2cc[nH]n2)cc(Cl)c1=O`, for which the cytotoxicity at 10 µM is -18.3%.

Take `CN1CCC(N(CCc2ccccc2)C(=O)c2ccoc2)CC1`: the cytotoxicity at 10 µM is -5.42%.

Turning to `CN(C)C(C(=O)N1CC(c2ccccn2)C1)c1cccc(F)c1` (stereo unspecified), the cytotoxicity at 10 µM is -0.95%.

For the molecule `Nc1nc(CNc2nccc(CCC(F)(F)F)n2)cs1`, the cytotoxicity at 10 µM is -2.38%.

Take `Cc1cc2nc(C(C)C)cc(N(C)CC3CCCN3C)n2n1` (stereo unspecified): the cytotoxicity at 10 µM turned out to be 8.49%.

Consider `CC(=O)N1CCC(Oc2ccc(Cl)cc2C(=O)N2CCCO2)CC1`, for which the cytotoxicity at 10 µM turned out to be 15.3%.

`COc1ccc(CNC(=O)Cc2csc(C(C)=O)c2)cc1`: the cytotoxicity at 10 µM turned out to be 4.95%.

In the case of `COc1ncccc1C(=O)N1CCC(c2nc3c(C)cccc3[nH]2)CC1`, the cytotoxicity at 10 µM is 11.7%.

As to `O=C(CCc1ccco1)N1CCc2[nH]nc(COc3ccccc3)c2C1`, the cytotoxicity at 10 µM came out at 0.86%.

Regarding `Cc1ccc(Cl)cc1-n1nnnc1C1(N2CCCC2)CCCC1`, the cytotoxicity at 10 µM turned out to be 1.18%.

For the molecule `Cc1cccc(SC2CCN(C(=O)CCCS(N)(=O)=O)CC2)c1`, the cytotoxicity at 10 µM is -6.01%.

For the molecule `CCNC(=O)C1CCN(c2cc(-c3ccccc3)nc3ccnn23)C1` (stereo unspecified), the cytotoxicity at 10 µM was -16.9%.

With `CCn1c(C2CCN(C(=O)c3cc(C4CC4)on3)CC2)nn(C)c1=O`, the cytotoxicity at 10 µM is -5.82%.

With `c1ccc(CCN2CCN(c3ncnc4[nH]ccc34)CC2)cc1`, the cytotoxicity at 10 µM was 5.09%.

Consider `CSCCC(O)C(=O)N1CCCN(Cc2ccc(F)cc2)CC1` (stereo unspecified), for which the cytotoxicity at 10 µM amounted to 5.14%.

Turning to `OC1(CN2CCCC2)COCCN(c2noc(-c3ccccc3)n2)C1` (stereo unspecified), the cytotoxicity at 10 µM turned out to be 0.726%.

For `CCn1nccc1S(=O)(=O)N1CCC2(CCCN(C(C)C)C2=O)C1` (stereo unspecified), the cytotoxicity at 10 µM is -10.9%.

`Cc1ccccc1N1CCN(C(=O)c2ncc(F)cc2F)C(C)C1` (stereo unspecified): the cytotoxicity at 10 µM was found to be 11.4%.

Take `COc1ccc(N2CCC(N3C[C@H](NC(C)=O)[C@@H](C(C)C)C3)CC2)cc1`: the cytotoxicity at 10 µM is -9.92%.

Regarding `COc1ccccc1-n1cc(C(=O)NCCn2nc(C)nc2C)cn1`, the cytotoxicity at 10 µM was 9.27%.

In the case of `CS(=O)(=O)c1ccc(CN2CCCCC2c2ccc(F)cc2)cc1` (stereo unspecified), the cytotoxicity at 10 µM was 6.04%.

As to `Cc1cc(NC(C)Cn2cccn2)n2nccc2n1` (stereo unspecified), the cytotoxicity at 10 µM was 1.99%.

For the molecule `Cc1nn(C)c(C)c1CCC(=O)NCc1csc(N2CCCC2)n1`, the cytotoxicity at 10 µM is -4.55%.

For `CCN1CCN(S(=O)(=O)c2cnc(NC(C)=O)s2)CC1`, the cytotoxicity at 10 µM was 1.37%.

For `CCOc1ccc(-c2cc(CCN)ccc2OC)cc1`, the cytotoxicity at 10 µM was 1.63%.

`Cc1nnsc1C(=O)N1CCC2(CC1)c1nc[nH]c1CCN2CC(C)C`: the cytotoxicity at 10 µM was found to be 26.3%.

On to `Cc1nn(-c2ccccc2)c2c1C(c1ccc(C(=O)O)cc1)CC(=O)N2` (stereo unspecified), for which the cytotoxicity at 10 µM turned out to be 10.6%.

On to `Cn1ccnc1C(NCc1ccccc1)c1ccc(F)cc1` (stereo unspecified), for which the cytotoxicity at 10 µM worked out at 0.573%.

`CC(C)(C)c1nnc(CN2CCCC2Cn2cncn2)o1` (stereo unspecified): the cytotoxicity at 10 µM is -4.04%.

As for `Cc1cnc(CN2CCOC(Cn3nc(C)cc3C)C2)cn1` (stereo unspecified), the cytotoxicity at 10 µM was -2.81%.

With `COc1c(C)cnc(CN2CCC(C(=O)N(C)C)CC2)c1C`, the cytotoxicity at 10 µM is -12.6%.

Consider `c1ccc(Cn2cc(CNCC3CCCN3c3cccnn3)cn2)cc1` (stereo unspecified), for which the cytotoxicity at 10 µM was -4.03%.

Regarding `CCN1CCOC(CNCc2ccccn2)C1` (stereo unspecified), the cytotoxicity at 10 µM is -9.09%.

As for `CN(Cc1ccsc1)C(=O)c1cc2c([nH]c1=O)CCCC2=O`, the cytotoxicity at 10 µM is -6.88%.

`Cc1nc(N2CCN(C(=O)c3ccc(O)cc3)CC2)c2cnn(C)c2n1`: the cytotoxicity at 10 µM was -4.91%.

`Cc1nc(-c2nnc[nH]2)sc1C(=O)N(Cc1cccnc1)C1CC1`: the cytotoxicity at 10 µM was -5.79%.

As to `Cc1ccc(C(=O)N2CCN(CCc3cccs3)CC2)c(=O)[nH]1`, the cytotoxicity at 10 µM is -3.94%.

`Cc1cc(C)cc(OCC(=O)NC2CCN(S(C)(=O)=O)CC2)c1`: the cytotoxicity at 10 µM was -5.72%.

Take `Cc1ccsc1CNC(=O)Cc1c(C)nc2c(c1C)c(=O)[nH]n2C`: the cytotoxicity at 10 µM is -0.168%.

On to `O=S(=O)(C1CC1)N1CC[C@@H]2[C@@H]1CCN2Cc1cccs1`, for which the cytotoxicity at 10 µM worked out at 5.77%.

Take `CS(=O)(=O)N1C[C@H]2CCC[C@@]2(COc2ccccn2)C1`: the cytotoxicity at 10 µM turned out to be 1.13%.

Turning to `CS(=O)(=O)NCc1cnc2n1CCN(Cc1ccoc1)CC2`, the cytotoxicity at 10 µM was -4.1%.

Regarding `CN(C)CCO[C@H]1CN(Cc2ccc3c(c2)OCO3)[C@@H]2COC[C@H]12`, the cytotoxicity at 10 µM is -5.5%.

Turning to `CN(Cc1ccccn1)C1CC2(CCN(Cc3cccnc3)CC2)C1`, the cytotoxicity at 10 µM was found to be 0.925%.

In the case of `CO[C@H]1CN(Cc2ccc(C)o2)[C@@H]2CCCO[C@H]12`, the cytotoxicity at 10 µM is -144%.

As for `COCc1nnc2n1CCN(Cc1ccoc1)C2`, the cytotoxicity at 10 µM is -2.56%.

`COCC(=O)N1CCC2(CC1)COC(COCc1ccccn1)C2` (stereo unspecified): the cytotoxicity at 10 µM is -128%.

For `CC(C)Nc1nc2c(cc1C(=O)NCC1CC1)CCNCC2`, the cytotoxicity at 10 µM is -5.42%.

With `CN(C)CCN1CCC2(CCCN(C(=O)C3CCC3)C2)CC1`, the cytotoxicity at 10 µM came out at 4.38%.

With `O=C(Cc1ccccn1)N1CCN2C[C@H](Oc3cccc(F)c3)C[C@H]2C1`, the cytotoxicity at 10 µM stood at 3.94%.

Take `OCCN1CCC2(CC1)CC(NCc1ccccn1)c1ccccc1O2` (stereo unspecified): the cytotoxicity at 10 µM was found to be 0.98%.

Turning to `Cn1ccnc1CN1CCC2(CC1)CN(Cc1ccccc1)C(=O)CO2`, the cytotoxicity at 10 µM was -3.99%.

As for `OCC1N(Cc2ccco2)C2CCC1(O)CC2` (stereo unspecified), the cytotoxicity at 10 µM worked out at 3.1%.

For the molecule `O=C1[C@@H]2CC[C@@H](CN(C3CCOCC3)C2)N1Cc1cscn1`, the cytotoxicity at 10 µM was -7.15%.

Take `Cn1c(=NC(=O)CSCC(=O)Nc2nccs2)sc2ccccc21`: the cytotoxicity at 10 µM is -1.81%.
